# Assay results published in PubChem BioAssay.
# Calls of active or inactive are those of the source.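 The calls were made as follows, unless noted: active = inhibition of the reporter signal at or above 50%; inactive = inhibition below 50%.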
# Columns and labels:
# [1] = inhibitors of TNFa-induced NFkB p65 translocation, primary screen, imaging, HUVEC, MLSMR starter and 10KST1 sets (AID 438;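 active = inhibition above 20% together with a positive visual image hit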;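 also: compound added about 3h40 before a 20 min TNFalpha stimulation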;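 as to inhibition: signal is the nuclear over cytoplasmic p65 intensity ratio per well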); conditions: HUVEC TNFa-induced p65 nuclear translocation; cell count: measured here: nuclei count (cytotoxicity indicator), at 2.08 µM; inhibition: at 2 µM, stronger effect = higher value, 0% TNFa-plus-vehicle, 100% no-TNFa wells
# [2] = inhibitors of mutant huntingtin aggregation, primary screen, imaging, exon1htt(103Q)mCFP cells, high-content imaging (AID 483;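 active = visual image review flags a hit and inhibition of aggregation exceeds 20%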;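 also: compound exposure lasted 3 days before fixation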;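 as to nuclei count: percent of the per-plate median nuclei count of sample wells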); conditions: exon1htt(103Q)mCFP cell line, aggregate imaging, at 2 µM; inhibition of aggregation: stronger effect = higher value; nuclei count: measured here: cell count, toxicity
# [3] = inhibitors of E-selectin induction by TNFa, primary screen, imaging, HUVEC, immunofluorescence, MLSMR starter and 10KST1 sets (AID 487;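 active = visually confirmed hit in the image check and inhibition above 20%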;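 as to inhibition: signal is fraction of cell area covered by stained E-selectin grains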;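 as to nuclei count: 100% = median nuclei count of all wells on the same plate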); conditions: HUVEC TNFalpha-induced E-selectin immunofluorescence imaging, at 2 µM; inhibition: stronger effect = higher value; nuclei count: measured here: cell number, toxicity
# [4] = target: Voltage-gated potassium channel subunit beta-2 (Rattus norvegicus) (UniProt P62483); test: KvBeta enzyme negative modulators, primary screen, biochemical, NADPH fluorescence (AID 622;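 active = fluorescence slope higher than the sample average by over 3 SD, cut at about -0.22 in these data, passing the limit was not always enough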;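 also: slope of raw intensity against log time taken from 70 to 1610 s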); conditions: recombinant KvBeta, 4-cyanobenzaldehyde reduction, at 10 µM, stronger effect = higher value
# Chain of Voltage-gated potassium channel subunit beta-2 (Rattus norvegicus) (P62483 whole entry, looked up): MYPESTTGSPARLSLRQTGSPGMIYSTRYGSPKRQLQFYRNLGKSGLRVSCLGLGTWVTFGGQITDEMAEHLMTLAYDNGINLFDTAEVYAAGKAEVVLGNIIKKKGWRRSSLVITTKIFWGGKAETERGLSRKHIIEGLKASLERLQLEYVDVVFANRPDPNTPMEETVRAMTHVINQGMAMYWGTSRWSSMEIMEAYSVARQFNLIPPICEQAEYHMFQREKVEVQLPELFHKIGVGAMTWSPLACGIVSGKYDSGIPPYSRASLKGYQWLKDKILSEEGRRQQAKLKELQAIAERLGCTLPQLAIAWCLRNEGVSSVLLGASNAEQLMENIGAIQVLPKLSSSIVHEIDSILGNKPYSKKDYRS
# [5] = target: Voltage-gated potassium channel subunit beta-2 (Rattus norvegicus) (UniProt P62483); test: KvBeta positive modulators, primary screen, biochemical, NADPH fluorescence (AID 623;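 active = NADPH fluorescence slope more negative than the mean of all samples by about 3 SD, 99.7% confidence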;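 also: fluorescence intensity change per second fitted from 20 to 320 s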); conditions: Recombinant KvBeta, NADPH fluorescence decrease slope, 10 min; at 10 µM; stronger effect = lower value
# [6] = target: Muscarinic acetylcholine receptor M4 (Homo sapiens) (UniProt P08173); test: compounds altering M4/GIRK thallium flux, either direction, primary screen, M4 allosteric agonist project, cell-based, HEK293 M4/GIRK, BTC-AM (AID 625;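 active = fluorescence slope after compound addition differing from the mean of all tested samples at 99.7% confidence, mostly higher but some lower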;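 also: thallium influx through GIRK channels coupled to M4 in HEK293 cells with BTC-AM dye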); conditions: at 10 µM, actives lie on both sides
# Chain of Muscarinic acetylcholine receptor M4 (Homo sapiens) (P08173 whole entry, looked up): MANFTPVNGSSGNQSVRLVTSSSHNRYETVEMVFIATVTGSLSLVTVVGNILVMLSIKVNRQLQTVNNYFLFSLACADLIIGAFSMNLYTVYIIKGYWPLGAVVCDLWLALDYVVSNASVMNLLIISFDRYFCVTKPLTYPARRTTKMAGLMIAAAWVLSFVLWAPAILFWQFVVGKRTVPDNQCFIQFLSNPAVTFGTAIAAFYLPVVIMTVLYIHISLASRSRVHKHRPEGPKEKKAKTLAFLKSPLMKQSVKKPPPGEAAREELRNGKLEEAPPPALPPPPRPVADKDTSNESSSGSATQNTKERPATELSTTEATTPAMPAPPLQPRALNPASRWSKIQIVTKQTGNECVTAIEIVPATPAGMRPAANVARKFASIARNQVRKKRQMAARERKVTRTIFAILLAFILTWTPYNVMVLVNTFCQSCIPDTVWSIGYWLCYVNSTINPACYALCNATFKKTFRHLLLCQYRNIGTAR
# Outline: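 Material: M4/GIRK1/GIRK2 stable HEK293 cell line. Medium: pH 7.3 thallium assay buffer. Dosing: single compound concentration, 10 µM final. Schedule: 1 h dye loading, 2 min kinetic read. Measured by: kinetic fluorescence with BTC-AM dye. Read-out: post-addition slope, 15–24 s, of baseline-normalized fluorescence. Benchmarks: carbachol and DMSO controls.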
# [7] = inhibitors of Sendai virus-induced IRF3 signaling, primary screen, TLR/RLR signaling modifier project, cell-based, Sendai virus stimulus, luciferase, 10K MLSCN set (AID 602276;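 active = inhibition at or above 50% at 10 µM; inactive = inhibition below 50%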;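 also: firefly luciferase from ISG56 promoter only with Renilla not read in this screen; 0% = Sendai virus plus DMSO and 100% = medium plus DMSO without virus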); conditions: HEK293 RL24 IRF3 luciferase reporter, at 10 µM, stronger effect = higher value
# [8] = inhibitors of poly I:C-induced TLR3 signaling, primary screen, cell-based, poly I:C stimulus, luciferase, 10K MLSCN set (AID 602277); conditions: HEK293-TLR3 RL24 IRF3 luciferase reporter, at 10 µM, stronger effect = higher value
Compound,cell count [1],inhibition [1],inhibition of aggregation [2],nuclei count [2] [%],inhibition [3],nuclei count [3] [%],fluorescence slope [4],NADPH fluorescence slope [5],fluorescence slope [6],inhibition [7],inhibition [8]
CC(C)(C)NC(=O)C(c1ccco1)N(C(=O)Cn1nnc(-c2ccc(F)cc2)n1)c1ccccc1 (stereo not drawn),422,9.2% (inactive),-1.8% (inactive),99.8,-146% (inactive),122,-0.551 (inactive),8.1e-06 (inactive),0.00525 (inactive),15.8% (inactive),26.6% (inactive)
COC(=O)CN(c1ccc(F)cc1)S(=O)(=O)c1ccccc1,329,1.8% (inactive),-0.2% (inactive),86.5,-92.2% (inactive),95.6,-0.527 (inactive),-0.000183 (inactive),0.00367 (inactive),6.05% (inactive),-8.76% (inactive)
COC(=O)CN1C(=O)C2(C(C#N)=C(N)Oc3c2c(C)nn3-c2ccccc2)c2ccccc21 (stereo not drawn),668,-24.1% (inactive),5% (inactive),97.4,18.6% (inactive),97.4,-0.475 (inactive),-6.6e-05 (inactive),0.0047 (inactive),16.1% (inactive),19.7% (inactive)
Cc1ccc(-c2nn(C)c(=O)c3ccccc23)cc1S(=O)(=O)N1CCOCC1,595,-10.5% (inactive),-24.4% (inactive),101,-64.2% (inactive),102,-0.511 (inactive),-2.7e-05 (inactive),0.0045 (inactive),8.97% (inactive),30.3% (inactive)
CCCCc1ccc(NC(=O)c2c(C)noc2C)cc1,451,-2.5% (inactive),0.1% (inactive),109,47.3% (inactive),95.2,-0.563 (inactive),-0.000106 (inactive),0.00365 (inactive),-8.01% (inactive),-38.5% (inactive)
CCNCCNC(=O)c1c(O)c2ccccc2n(CC)c1=O,289,-1.4% (inactive),-5.8% (inactive),60.8,29.6% (inactive),99.7,-0.539 (inactive),-4.3e-05 (inactive),0.0077 (inactive),10% (inactive),13.5% (inactive)
CC1=C(C(N)=O)C(c2ccc(Cl)cc2Cl)n2ncnc2N1 (stereo not drawn),631,-2.5% (inactive),18.4% (inactive),105,-129% (inactive),106,-0.558 (inactive),2e-05 (inactive),0.00707 (inactive),29.3% (inactive),33.2% (inactive)
CC1C(O)=C(c2nc3ccccc3[nH]2)C(=N)N1c1ccccc1 (stereo not drawn),331,2.2% (inactive),-12.9% (inactive),103,-1.7% (inactive),104,-0.482 (inactive),-2.5e-05 (inactive),0.00621 (inactive),-3.95% (inactive),-41% (inactive)
Cc1ccc(F)cc1NC(=O)c1cccc2nccnc12,532,-45.9% (inactive),-49.2% (inactive),13.4,-61% (inactive),108,-0.554 (inactive),2e-05 (inactive),0.00494 (inactive),-11.7% (inactive),-19.2% (inactive)
COc1ccc(N2C(=O)CC(NC3CC3)C2=O)cc1 (stereo not drawn),416,9.4% (inactive),0.9% (inactive),108,7.7% (inactive),110,-0.577 (inactive),1.5e-05 (inactive),0.00561 (inactive),16.4% (inactive),24% (inactive)
N=c1sc2ccccc2n1-c1ccccc1,402,10.9% (inactive),14.5% (inactive),96.6,-469% (inactive),114,-0.583 (inactive),-1.3e-05 (inactive),0.00638 (inactive),15.3% (inactive),14.4% (inactive)
COc1ccc(-c2noc(COc3ccc4ccccc4c3Br)n2)cc1OC,565,14.8% (inactive),-29.8% (inactive),109,8.2% (inactive),104,-0.564 (inactive),-3e-05 (inactive),0.00985 (inactive),-38.1% (inactive),-45.2% (inactive)
C=C(C)c1cccc(C(C)(C)NC(=O)Nc2ncccn2)c1,472,-4.3% (inactive),1.6% (inactive),106,-0.4% (inactive),99.6,-0.601 (inactive),-1.1e-05 (inactive),0.00622 (inactive),-42.4% (inactive),98.6% (active)
Nc1nc(CN2CCN(Cc3ccc4c(c3)OCO4)CC2)nc(Nc2ccccc2)n1,652,6.8% (inactive),-1.8% (inactive),116,-9.3% (inactive),115,-0.578 (inactive),-4.8e-05 (inactive),0.00565 (inactive),10.9% (inactive),22.6% (inactive)
COc1cc2c(cc1OC)CN(C(=O)COc1ccc(C#N)cc1)CC2,283,-7.5% (inactive),4.5% (inactive),91.8,4.1% (inactive),90.3,-0.574 (inactive),-4.9e-05 (inactive),0.00682 (inactive),6.14% (inactive),4.87% (inactive)
O=C(NCc1ccccc1)N1CCn2c(nc3ccccc32)C1,555,2.5% (inactive),8.2% (inactive),99.6,-13.3% (inactive),111,-0.413 (inactive),-2.6e-05 (inactive),0.00568 (inactive),-0.797% (inactive),-7.43% (inactive)
Cc1nc2sc(C(c3cccc(F)c3)N3CCN(C(=O)c4ccco4)CC3)c(O)n2n1 (stereo not drawn),228,-2.8% (inactive),-3.1% (inactive),106,-7% (inactive),112,-0.306 (inactive),-1.4e-05 (inactive),0.00489 (inactive),-14.2% (inactive),-22.6% (inactive)
CCOP(=O)(c1ccc(N(C)C)cc1)C(O)c1cc(OC)c(OC)c(OC)c1 (stereo not drawn),713,-0.6% (inactive),0% (inactive),113,10.2% (inactive),103,-0.455 (inactive),-4.5e-05 (inactive),0.00563 (inactive),4.26% (inactive),21% (inactive)
COc1ccc(C(C)(C)C)cc1NC(=O)Nc1ccc2c(c1)OCO2,433,2.7% (inactive),7.4% (inactive),102,-13.1% (inactive),96.8,-0.577 (inactive),-8.3e-06 (inactive),0.0063 (inactive),-6.55% (inactive),-2.75% (inactive)
COc1ccc(-c2nc(N)nc(C)c2Oc2ccccc2Br)c(O)c1,382,6.9% (inactive),-14% (inactive),100,-64.3% (inactive),85.6,-0.496 (inactive),6e-05 (inactive),0.00571 (inactive),10.9% (inactive),53% (active)
CCOc1ccccc1NC(=O)C1CCCN(C(=O)NCc2ccccc2)C1 (stereo not drawn),684,-7.7% (inactive),-15.4% (inactive),114,-96.5% (inactive),106,-0.448 (inactive),8e-05 (inactive),0.00645 (inactive),5.61% (inactive),-20.5% (inactive)
CCN(CC)CCCN(Cc1cc2cc(OC)ccc2[nH]c1=O)C(=O)Nc1ccccc1,327,7.1% (inactive),-3.3% (inactive),86.4,-31.9% (inactive),105,-0.382 (inactive),-5.9e-06 (inactive),0.00643 (inactive),17.1% (inactive),29.7% (inactive)
CC(=O)Nc1ccc(S(=O)(=O)N2CCN(Cc3ccncc3)CC2)cc1,679,-5.8% (inactive),-14% (inactive),123,-26.1% (inactive),126,-0.451 (inactive),-3.2e-05 (inactive),0.00451 (inactive),18.9% (inactive),16.4% (inactive)
COc1ccc(C(F)(F)F)cc1NC(=O)c1nc2nc(C)cc(C(F)F)n2n1,800,16.4% (inactive),14.9% (inactive),94.5,-22.3% (inactive),103,-0.498 (inactive),-2e-05 (inactive),0.00547 (inactive),5.86% (inactive),10.9% (inactive)
COc1cc(NS(=O)(=O)c2ccc(Br)s2)cc(OC)c1,596,10.2% (inactive),-27.3% (inactive),99.5,-77.9% (inactive),94.3,-0.402 (inactive),6.7e-05 (inactive),0.00547 (inactive),9.26% (inactive),10% (inactive)
CC(C)(C)OC(=O)N1CCOCCOCCN(C(=O)OC(C)(C)C)CCOCCOCC1,395,0.8% (inactive),2.5% (inactive),92.3,-90.1% (inactive),119,-0.579 (inactive),-6.4e-05 (inactive),0.00267 (inactive),4.46% (inactive),6.47% (inactive)
NC(=O)c1nsnc1-c1ccccc1O,504,-9.3% (inactive),-3.4% (inactive),107,20.3% (inactive),100,-0.531 (inactive),0.0001 (inactive),0.00622 (inactive),-10.2% (inactive),-7.73% (inactive)
CCn1cc(C(=O)Nc2cc3c(cc2NC(C)=O)OCCO3)c(=O)c2ccc(C)nc21,315,5.7% (inactive),-17.4% (inactive),114,-39.4% (inactive),115,-0.49 (inactive),-0.000144 (active),0.00463 (inactive),18.1% (inactive),16.9% (inactive)
